# Test results from ChEMBL document CHEMBL1125428, “Development of 2,3-dihydro-6-(3-phenoxypropyl)-2-(2-phenylethyl)-5-benzofuranol (L-670,630) as a potent and orally active inhibitor of 5-lipoxygenase” (J Med Chem, 1992).
# Experiments:
# [1] = target: T1, Polyunsaturated fatty acid 5-lipoxygenase (Rattus norvegicus, UniProt P12527); assay: Tested for its inhibitory activity against arachidonic acid in rat 5-lipoxygenase.
# T1 sequence (P12527 whole entry): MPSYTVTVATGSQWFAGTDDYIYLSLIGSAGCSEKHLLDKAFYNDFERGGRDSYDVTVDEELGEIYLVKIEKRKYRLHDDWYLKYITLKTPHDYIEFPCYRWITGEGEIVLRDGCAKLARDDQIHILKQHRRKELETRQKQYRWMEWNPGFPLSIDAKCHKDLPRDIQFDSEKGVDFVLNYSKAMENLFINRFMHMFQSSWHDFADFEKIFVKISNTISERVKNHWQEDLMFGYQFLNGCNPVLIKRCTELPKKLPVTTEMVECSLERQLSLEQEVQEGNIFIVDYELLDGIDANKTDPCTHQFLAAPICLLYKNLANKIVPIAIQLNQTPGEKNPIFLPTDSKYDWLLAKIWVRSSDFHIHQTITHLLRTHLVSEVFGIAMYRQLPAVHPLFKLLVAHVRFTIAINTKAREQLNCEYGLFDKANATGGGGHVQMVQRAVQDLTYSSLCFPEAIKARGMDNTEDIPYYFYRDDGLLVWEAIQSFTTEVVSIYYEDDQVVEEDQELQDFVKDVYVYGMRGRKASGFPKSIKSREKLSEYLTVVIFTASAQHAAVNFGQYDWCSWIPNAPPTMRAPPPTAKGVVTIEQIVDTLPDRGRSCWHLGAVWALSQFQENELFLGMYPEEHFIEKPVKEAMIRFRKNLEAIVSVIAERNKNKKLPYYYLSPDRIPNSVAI
# Method in brief: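 10000g supernatant from rat PMN leukocytes incubated 10 min with [14C]arachidonic acid. 5-Lipoxygenase activity taken as percentage conversion to 5-HETE plus 5,12-diHETEs.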
# [2] = tested on: Rattus norvegicus; assay: Total radioactivity in tissues of male sd rats dosed orally with H-labeled compound at 21 mg/kg after 30 min in lung; type: functional; details: route oral
# Method in brief: (§1)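 Male Sprague-Dawley rats received ³H-labelled drug (phenoxy ring, 3.96 μCi/mg) in PEG-400 by gavage at 21 mg/kg. Animals were killed at 5, 15, 30 min and at 1, 2, 4, 24 and 48 h. Homogenates were pooled per group, and total radioactivity was measured as the mean of duplicate combustions, in μg equiv/g. Two or three rats were used per point, except one rat at 24 and 48 h.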
# [3] = tested on: Rattus norvegicus; assay: Total radioactivity in tissues of male sd rats dosed orally with H-labeled compound at 21 mg/kg after 30 min in plasma; type: functional; details: route oral; method in brief: as §1
# [4] = tested on: Rattus norvegicus; assay: % compound was determined by the amount of radioactivity elute with H-labeled at 21 mg/kg after 5 min using RP-HPLC. at a dose of 380 ug/g in lung of male sd rat.; type: functional
# [5] = tested on: Rattus norvegicus; assay: Total radioactivity in tissues of male sd rats dosed orally with H-labeled compound at 21 mg/kg after 30 min in liver; type: functional; details: route oral; method in brief: as §1
# [6] = tested on: Rattus norvegicus; assay: Total radioactivity in tissues of male sd rats dosed intravenously with H-labeled compound at 21 mg/kg after 10 min in liver; type: functional; details: route intravenous
# Method in brief: (§2)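 Male Sprague-Dawley rats given ³H compound iv via femoral vein in PEG-400, 21 mg/kg, 3.96 μCi/mg. Killed at 2, 10, 30 min, 1, 2 and 4 h. Total radioactivity measured by combustion of composited tissue homogenates, in duplicate. Two or three rats per time point, one at 10 and 30 min.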
# [7] = tested on: Rattus norvegicus; assay: Total radioactivity in tissues of male sd rats dosed intravenously with H-labeled compound at 21 mg/kg after 1 hr in lung; type: functional; details: route intravenous; method in brief: as §2
# [8] = tested on: Rattus norvegicus; assay: Total radioactivity in tissues of male sd rats dosed intravenously with H-labeled compound at 21 mg/kg after 1 hr in plasma; type: functional; details: route intravenous
# [9] = tested on: Rattus norvegicus; assay: Total radioactivity in tissues of male sd rats dosed intravenously with H-labeled compound at 21 mg/kg after 2 min in kidney; type: functional; details: route intravenous; method in brief: as §2
# [10] = tested on: Rattus norvegicus; assay: Total radioactivity in tissues of male sd rats dosed intravenously with H-labeled compound at 21 mg/kg after 2 min in lung; type: functional; details: route intravenous; method in brief: as §2
# [11] = tested on: Rattus norvegicus; assay: Total radioactivity in tissues of male sd rats dosed intravenously with H-labeled compound at 21 mg/kg after 2 min in plasma; type: functional; details: route intravenous
# [12] = tested on: Rattus norvegicus; assay: Total radioactivity in tissues of male sd rats dosed intravenously with H-labeled compound at 21 mg/kg after 30 min in kidney; type: functional; details: route intravenous; method in brief: as §2
# [13] = tested on: Rattus norvegicus; assay: Total radioactivity in tissues of male sd rats dosed intravenously with H-labeled compound at 21 mg/kg after 30 min in plasma; type: functional; details: route intravenous
# [14] = tested on: Rattus norvegicus; assay: Total radioactivity in tissues of male sd rats dosed intravenously with H-labeled compound at 21 mg/kg after 4 hr in kidney; type: functional; details: route intravenous; method in brief: as §2
# [15] = tested on: Rattus norvegicus; assay: Total radioactivity in tissues of male sd rats dosed orally with H-labeled compound at 21 mg/kg after 48 hr in kidney; type: functional; details: route oral; method in brief: as §1
# [16] = tested on: Rattus norvegicus; assay: Total radioactivity in tissues of male sd rats dosed orally with H-labeled compound at 21 mg/kg after 48 hr in liver; type: functional; details: route oral; method in brief: as §1
# [17] = tested on: Rattus norvegicus; assay: Total radioactivity in tissues of male sd rats dosed orally with H-labeled compound at 21 mg/kg after 48 hr in plasma; type: functional; details: route oral; method in brief: as §1
# [18] = tested on: Rattus norvegicus; assay: Total radioactivity in tissues of male sd rats dosed orally with H-labeled compound at 21 mg/kg after 4 hr in kidney; type: functional; details: route oral; method in brief: as §1
# [19] = tested on: Rattus norvegicus; assay: Total radioactivity in tissues of male sd rats dosed intravenously with H-labeled compound at 21 mg/kg after 4 hr in liver; type: functional; details: route intravenous
# Method in brief: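 ³H label in the phenoxy ring, dissolved in PEG-400, specific activity 3.96 μCi/mg, given iv via femoral vein at 21 mg/kg to male Sprague-Dawley rats. Animals were killed at 2, 10, 30 min, 1, 2 and 4 h. Tissues from each group were pooled and homogenized, and total radioactivity was measured by combustion, averaged over duplicate combustions. Results are expressed as μg equiv/g. Two or three rats were used per time point.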
# [20] = tested on: Rattus norvegicus; assay: Total radioactivity in tissues of male sd rats dosed orally with H-labeled compound at 21 mg/kg after 15 min in kidney; type: functional; details: route oral; method in brief: as §1
# [21] = tested on: Rattus norvegicus; assay: Total radioactivity in tissues of male sd rats dosed orally with H-labeled compound at 21 mg/kg after 1 hr in kidney; type: functional; details: route oral; method in brief: as §1
# [22] = tested on: Rattus norvegicus; assay: Total radioactivity in tissues of male sd rats dosed orally with H-labeled compound at 21 mg/kg after 1 hr in liver; type: functional; details: route oral; method in brief: as §1
# [23] = tested on: Rattus norvegicus; assay: Total radioactivity in tissues of male sd rats dosed orally with H-labeled compound at 21 mg/kg after 24 hr r in liver; type: functional; details: route oral; method in brief: as §1
# [24] = tested on: Rattus norvegicus; assay: Total radioactivity in tissues of male sd rats dosed orally with H-labeled compound at 21 mg/kg after 24 hr r in plasma; type: functional; details: route oral; method in brief: as §1
# [25] = tested on: Rattus norvegicus; assay: Total radioactivity in tissues of male sd rats dosed orally with H-labeled compound at 21 mg/kg after 30 min in kidney; type: functional; details: route oral; method in brief: as §1
# [26] = tested on: Rattus norvegicus; assay: Total radioactivity in tissues of male sd rats dosed orally with H-labeled compound at 21 mg/kg after 48 hr in lung; type: functional; details: route oral; method in brief: as §1
# [27] = tested on: Rattus norvegicus; assay: Amount of radioactivity elute with H-labeled at 21 mg/kg after 4 hr using RP-HPLC. at a dose of […] in lung of male sd rat.
# [28] = tested on: Rattus norvegicus; assay: Amount of radioactivity elute with H-labeled at 21 mg/kg after 1 hr using RP-HPLC. at a dose of 2.02 ug/g in lung of male sd rat.
structure (smiles),measurement,setting,value
Oc1cc2c(cc1CCCOc1ccccc1)OC(CCc1ccccc1)C2 (stereo not drawn),IC50,[1],23 nM
same,Total radioactivity,[2],4.11 ug equiv g-1
same,Total radioactivity,[3],1.09 ug equiv g-1
same,Activity,[4],80.4%
same,Total radioactivity,[5],3.92 ug equiv g-1
same,Total radioactivity,[6],143.94 ug equiv g-1
same,Total radioactivity,[7],40.77 ug equiv g-1
same,Total radioactivity,[8],3.34 ug equiv g-1
same,Total radioactivity,[9],51.19 ug equiv g-1
same,Total radioactivity,[10],100.78 ug equiv g-1
same,Total radioactivity,[11],10.34 ug equiv g-1
same,Total radioactivity,[12],22.75 ug equiv g-1
same,Total radioactivity,[13],5.81 ug equiv g-1
same,Total radioactivity,[14],2.82 ug equiv g-1
same,Total radioactivity,[15],0.03 ug equiv g-1
same,Total radioactivity,[16],0.11 ug equiv g-1
same,Total radioactivity,[17],0.82 ug equiv g-1
same,Total radioactivity,[18],2.75 ug equiv g-1
same,Total radioactivity,[19],9.87 ug equiv g-1
same,Total radioactivity,[20],5.5 ug equiv g-1
same,Total radioactivity,[21],1.62 ug equiv g-1
same,Total radioactivity,[22],10.93 ug equiv g-1
same,Total radioactivity,[23],0.68 ug equiv g-1
same,Total radioactivity,[24],0.64 ug equiv g-1
same,Total radioactivity,[25],0.85 ug equiv g-1
same,Total radioactivity,[26],0.09 ug equiv g-1
same,Activity,[27],8.9%
same,Activity,[28],56.3%
